Shown are actives, neighbours in structure and some others; about 2.3% of the full set was active somewhere.
TAAR1 agonist: agonists of human TAAR1; Q96RJ0; CHO RD-HGA16 TAAR1, Fluo-8 calcium fluorescence; vehicle wells 0%, saturating PEA agonist 100%; activation, % at 3 µM; 0.99% of 360,000 active; AID 624467;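 active = activation above the mean activation of all test compounds in the run plus 3 SD, cut at about 38% in these data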
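Test system: RD-HGA16 (CHO) cells co-expressing Gα16 and hTAAR1 | Doses: Single dose, 3 µM | Schedule: 17-24 h seeding, 75 min 37 °C dye, 30 min RT | Evaluation: % activation from peak over basal fluorescence ratio, DMSO-to-PEA scaled | Technique: Kinetic Fluo-8 calcium fluorescence | Benchmarks: Low control DMSO, high control PEA (EC100)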
OXTR agonist: activates the human oxytocin receptor. CHO-OTR cells, Fluo-8 calcium fluorescence; normalized: DMSO 0%, oxytocin 100%. activation, % at 3 µM. 0.32% of 320,000 active;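 active = activation above the mean of all tested compounds plus 3 SD, cutoff set per screening run, cut at about 20% in these data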;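 also: peak over basal fluorescence ratio from a 100 s FLIPR kinetic read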
TAAR1 antag: human TAAR1 antagonism. CHO RD-HGA16 TAAR1, Fluo-8 calcium fluorescence, antagonist. inhibition, % at 3 µM. 1.5% of 360,000 active;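 active = inhibition above a per-plate cutoff, the mean inhibition of test compounds on that plate plus 3 SD, cut at about 49% in these data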
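test system = CHO RD-HGA16 cells bearing hTAAR1 | replication = singlicate | controls = DMSO-only wells and EC80 β-PEA-stimulated wells | reagent = EC80 β-phenethylamine stimulus | read-out basis = percent inhibition of PEA-evoked calcium signal, max/basal emission ratio | schedule = seeding 17-24 h prior, 75-min 37 °C, 30-min RT dye loading | signal = kinetic Fluo-8 calcium fluorescence measurement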
V1R ag counter: counter-screen for oxytocin receptor agonists: human V1a receptor agonists. P37288. CHO-V1R cells, Fluo-8 calcium fluorescence, agonist mode; 0% DMSO, 100% 3 nM vasopressin. 0.25% of 320,000 active. activation, % at 3 µM;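 active = activation above the mean activation of all tested compounds plus 3 SD, per screening run, cut at about 20% in these data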;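 also: signal is peak over basal fluorescence ratio across a 100 second FLIPR read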
Target sequence (P37288 whole entry, looked up): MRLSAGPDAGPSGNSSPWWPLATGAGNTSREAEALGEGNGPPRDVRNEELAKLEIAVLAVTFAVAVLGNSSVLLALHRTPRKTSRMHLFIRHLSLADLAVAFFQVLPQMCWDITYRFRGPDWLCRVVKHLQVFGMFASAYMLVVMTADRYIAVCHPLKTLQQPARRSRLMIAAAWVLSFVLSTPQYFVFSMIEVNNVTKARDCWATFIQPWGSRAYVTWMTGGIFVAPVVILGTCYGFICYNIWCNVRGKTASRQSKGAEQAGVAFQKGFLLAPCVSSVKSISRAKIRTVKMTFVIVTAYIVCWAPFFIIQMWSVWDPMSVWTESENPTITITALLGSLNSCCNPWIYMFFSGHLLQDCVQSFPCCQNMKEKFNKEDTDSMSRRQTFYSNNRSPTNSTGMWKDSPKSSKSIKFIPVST
OXTR potentiate: potentiators of human oxytocin receptor | CHO-OTR cells, Fluo-8 calcium fluorescence, potentiator mode; 0% = oxytocin EC15, 100% = EC100 | 0.061% of 320,000 active | P30559 | activation, % at 3 µM | AID 2445;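 active = activation above that plate's cutoff, the mean activation of tested compounds plus 3 SD, cut at about 6.6% in these data, passing the limit was not always enough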
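Material: human OTR in CHO cells. Compound: 3.0 µM, one dose. Timing: compound 6 min at room temperature before oxytocin, 100 s read. Evaluation: % activation of max/min ratio relative to oxytocin controls. Replication: single well per compound, singlicate. Signal: Fluo-8 calcium dye fluorescence.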
nonsel antag count: nonselective antagonist in TAAR1 antagonist counter-screen; inhibition, % at 3 µM; shares compounds with TAAR1 antag; counterscreen cell line, calcium fluorescence, antagonist mode; 77% of 2,400 active; in the data active = inhibition above about 22%;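 also: CHO-Ga16 host cells stimulated with ATP at an EC80 level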
TAAR1 ant conf: confirmation of human TAAR1 antagonists | AID 651785 | TAAR1-expressing cells, fluorescence antagonist read-out | 40% of 2,400 active | shares compounds with TAAR1 antag | inhibition, % at 3 µM; in the data active = inhibition above about 49%;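 also: CHO-Ga16 host cells challenged with agonist PEA near its EC80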
Ga16 ag counter: nonselective Ga16 agonist in TAAR1 antagonist counter-screen; shares compounds with TAAR1 antag; Ga16-expressing cells, calcium fluorescence, agonist counterscreen; activation, % at 3 µM; 18% of 2,400 active; AID 651953; in the data active = activation above about 12%
TAAR1 ag count: counter-screen for human TAAR1 antagonists: TAAR1 agonists | shares compounds with TAAR1 antag | hTAAR1 cell line, fluorescence activation, agonist mode | activation, % at 3 µM | 2% of 2,400 active | AID 651955; in the data active = activation above about 37%;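 also: CHO cells stably expressing TAAR1 with calcium dye readout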
A number is an active result.

Screening Cc1ccc(S(=O)(=O)N2CCCC(C(=O)Nc3ccc(NC(=O)c4ccccn4)cc3)C2)cc1 (stereo not given) returned TAAR1 agonist inactive, OXTR agonist inactive, TAAR1 antag 55.3, V1R ag counter inactive, OXTR potentiate inactive, nonsel antag count 32.0, TAAR1 ant conf 52.8, Ga16 ag counter inactive and TAAR1 ag count inactive.
Screening Nn1c(COc2ccccc2F)nnc1SCC(=O)NCC1CCCO1 (stereo not given) returned TAAR1 agonist inactive and TAAR1 antag inactive.
Screening O=C(NCc1cc([N+](=O)[O-])ccc1O)c1cc(-c2ccncc2)nc2ccccc12 returned TAAR1 agonist inactive, OXTR agonist inactive, TAAR1 antag 67, V1R ag counter inactive, OXTR potentiate inactive, nonsel antag count 32, TAAR1 ant conf 56, Ga16 ag counter inactive and TAAR1 ag count inactive.
`CNc1c([N+](=O)[O-])cnn1-c1ccccc1Cl` gave TAAR1 agonist inactive, OXTR agonist inactive, TAAR1 antag inactive, V1R ag counter inactive and OXTR potentiate inactive.
For COc1ccc(/C=C2/SC(=O)N(NS(=O)(=O)c3ccccc3)C2=S)cc1OC the results were TAAR1 agonist inactive, OXTR agonist inactive, TAAR1 antag 63.4, V1R ag counter inactive, OXTR potentiate inactive, nonsel antag count 28.6, TAAR1 ant conf inactive, Ga16 ag counter inactive and TAAR1 ag count inactive.
N#Cc1ccc(CSc2nnc(NC(=O)C3CC(=O)N(c4ccc5c(c4)OCCO5)C3)s2)cc1 (stereo not given) was read as OXTR agonist inactive, V1R ag counter inactive and OXTR potentiate inactive.
`CC(=O)NCCNc1nc2cc(-c3cc(F)ccc3C)sc2c(=O)n1C` gave TAAR1 agonist inactive and TAAR1 antag inactive.
CC(NC(=O)OCc1ccccc1)C(=O)Oc1cc2oc(=O)cc(-c3ccccc3)c2cc1Cl (stereo not given) was read as TAAR1 agonist inactive, OXTR agonist inactive, TAAR1 antag inactive, V1R ag counter inactive and OXTR potentiate inactive.
COC(=O)N[C@@H]1C[C@H]2[C@@H]3CC[C@H]4C[C@@H](OC)CC[C@]4(C)[C@H]3CC[C@]12C was read as TAAR1 agonist inactive, OXTR agonist inactive, TAAR1 antag 55, V1R ag counter inactive, OXTR potentiate inactive, nonsel antag count inactive, TAAR1 ant conf inactive, Ga16 ag counter inactive and TAAR1 ag count inactive.
For CCCSc1nc2ccccc2n1CC(=O)O the results were TAAR1 agonist inactive, OXTR agonist inactive, TAAR1 antag inactive, V1R ag counter inactive and OXTR potentiate inactive.
For COc1ccc(C(=O)NC(=S)Nc2ccc(S(N)(=O)=O)cc2)cc1 the results were TAAR1 agonist inactive, OXTR agonist inactive, TAAR1 antag inactive, V1R ag counter inactive and OXTR potentiate inactive.
`CCOC(=O)N/N=C(\C)c1ccc(Br)cc1` gave TAAR1 agonist inactive, OXTR agonist inactive, TAAR1 antag inactive, V1R ag counter inactive and OXTR potentiate inactive.
For CCOC(=O)C1=C(C)N(CCCC(=O)O)C(=O)NC1c1cc2ccccc2c2ccccc12 (stereo not given) the results were TAAR1 agonist inactive, OXTR agonist inactive, TAAR1 antag inactive, V1R ag counter inactive and OXTR potentiate inactive.
Screening Cn1ncc2c(NCCO)nc(Cl)nc21 returned TAAR1 agonist inactive and TAAR1 antag inactive.
For CCOC(=O)c1c(C)[nH]c(C(=O)COC(=O)C2(C)CC2(Cl)Cl)c1C (stereo not given) the results were TAAR1 agonist inactive, OXTR agonist inactive, TAAR1 antag 71, V1R ag counter inactive, OXTR potentiate inactive, nonsel antag count 45, TAAR1 ant conf 74, Ga16 ag counter inactive and TAAR1 ag count inactive.
O=C(NCCOc1ccccc1)c1ccccc1Cl was read as TAAR1 agonist inactive, OXTR agonist inactive, TAAR1 antag inactive, V1R ag counter inactive and OXTR potentiate inactive.
COc1ccc(C(=O)NCCc2c[nH]c3ccccc23)cc1[N+](=O)[O-] was read as TAAR1 agonist inactive, OXTR agonist inactive, TAAR1 antag 63, V1R ag counter inactive, OXTR potentiate inactive, nonsel antag count 27, TAAR1 ant conf inactive, Ga16 ag counter inactive and TAAR1 ag count inactive.
Screening O=C(CC(=O)c1ccccc1)Nc1cc([N+](=O)[O-])ccc1Cl returned TAAR1 agonist inactive, OXTR agonist inactive, TAAR1 antag 77, V1R ag counter inactive, OXTR potentiate inactive, nonsel antag count 35, TAAR1 ant conf 55, Ga16 ag counter inactive and TAAR1 ag count inactive.
O=C(O)C1CCCCC1C(=O)Nc1ccc(-c2ccccc2)cc1 (stereo not given) was read as TAAR1 agonist inactive, OXTR agonist inactive, TAAR1 antag inactive, V1R ag counter inactive and OXTR potentiate inactive.
For O=c1c(/C=N\NS(=O)(=O)c2ccccc2)coc2ccc(Cl)cc12 the results were TAAR1 agonist inactive, OXTR agonist inactive, TAAR1 antag 59, V1R ag counter inactive, OXTR potentiate inactive, nonsel antag count 26, TAAR1 ant conf 49, Ga16 ag counter inactive and TAAR1 ag count inactive.
For COc1ccc(S(=O)(=O)N2CCOCC2)cc1NC(=O)C1COc2ccccc2O1 (stereo not given) the results were TAAR1 agonist inactive, OXTR agonist inactive, TAAR1 antag 58.6, V1R ag counter inactive, OXTR potentiate inactive, nonsel antag count 26.4, TAAR1 ant conf inactive, Ga16 ag counter inactive and TAAR1 ag count inactive.
`CCOc1cc(/C=C2\NC(=O)NC2=O)ccc1OC(C)C(=O)O` (stereo not given) gave TAAR1 agonist inactive, OXTR agonist inactive, TAAR1 antag inactive, V1R ag counter inactive and OXTR potentiate inactive.
C=CCNC(=O)c1cc(Cl)cc(Cl)c1 was read as TAAR1 agonist inactive, OXTR agonist inactive, TAAR1 antag inactive, V1R ag counter inactive and OXTR potentiate inactive.
COc1cc(/C=C/c2nc(-c3ccccc3O)n[nH]2)cc(OC)c1OC was read as TAAR1 agonist inactive, OXTR agonist inactive, TAAR1 antag 72.4, V1R ag counter inactive, OXTR potentiate inactive, nonsel antag count 21.9, TAAR1 ant conf 50.6, Ga16 ag counter inactive and TAAR1 ag count inactive.

Screening data (PubChem)
